# Reference: ChEMBL document CHEMBL1240364, “Ex vivo comparison of microbicide efficacies for preventing HIV-1 genomic integration in intraepithelial vaginal cells” (Antimicrob Agents Chemother, 2010)
# Tests used:
# [1] = test system: Human immunodeficiency virus 1; experiment: Antiviral activity against HIV1 JRCSF infected in human vaginal intraepithelial cells assessed as viral genomic integration relative to control at 30 uM by singleplex PCR assay; conditions: Human immunodeficiency virus 1, JRCSF ISOLATE
# [2] = test system: Human immunodeficiency virus 1; experiment: Antiviral activity against HIV1 JRCSF infected in human vaginal intraepithelial cells assessed as decrease in viral genomic integration at 30 uM by multiplex PCR assay; type: functional, JRCSF ISOLATE; parameters: scale not given: the % may be the effect or the level left
# Summary of the method: (§1)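 EDTA-separated vaginal epithelial sheets, calcium-replenished, pretreated 1 h with a single compound concentration, then spinoculated with 100 ng/ml Gag p24 HIV-1JRCSF (2 h, 1,200 × g) and cultured 48 h at 37°C. Integrated DNA measured by Alu-LTR nested real-time PCR against an ACH-2 standard curve, with β-actin normalization run either in separate wells (singleplex) or in the same wells (multiplex). Quadruplicate PCRs; integration relative to untreated infection.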
# [3] = test system: Human immunodeficiency virus 1; experiment: Antiviral activity against HIV1 JRCSF infected in human vaginal epithelium assessed as inhibition of viral genomic integration by titration assay; type: functional; conditions: for IC50: Human immunodeficiency virus 1, JRCSF ISOLATE; for Activity: JRCSF ISOLATE
# Summary of the method: (§2)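 Vaginal epithelial sheets separated from stroma with 5 mM EDTA overnight at 4°C, replenished 1 h with 5 mM CaCl2. Pretreated with compound titrations for 1 h, then spinoculated with 100 ng/ml Gag p24 HIV-1JRCSF for 2 h at 1,200 × g. Sheets washed and cultured 2–3 days at 37°C. Emigrated cells and sheets pooled; Alu-LTR nested real-time PCR run in quadruplicate. Integration expressed relative to untreated infection; IC50 by nonlinear regression.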
# [4] = test system: Human immunodeficiency virus 1; experiment: Antiviral activity against HIV1 isolate M1 infected in human vaginal intraepithelial cells assessed as decrease in viral genomic integration at 1 uM after 48 hrs by multiplex PCR assay; type: functional; parameters: scale not given: the % may be the effect or the level left
# Summary of the method: (§3)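 Vaginal epithelial sheets from two donors, EDTA-isolated and calcium-replenished, were preincubated with compound and then spinoculated with 100 ng/ml Gag p24 of primary mucosal isolate HIV-1M1 for 2 h at 1,200 × g. After 48 h culture, integration was measured by multiplex Alu-LTR/β-actin nested real-time PCR and expressed relative to untreated infection.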
# [5] = test system: Human immunodeficiency virus 1; experiment: Antiviral activity against HIV1 JRCSF infected in human vaginal intraepithelial cells assessed as decrease in viral genomic integration at 1 uM by singleplex PCR assay; type: functional, JRCSF ISOLATE; parameters: scale not given: the % may be the effect or the level left
# Summary of the method: as §1
# [6] = test system: Human immunodeficiency virus 1; experiment: Antiviral activity against HIV1 JRCSF infected in human vaginal intraepithelial cells assessed as viral genomic integration relative to control at 1 uM by singleplex PCR assay; conditions: Human immunodeficiency virus 1, JRCSF ISOLATE
# [7] = test system: Human immunodeficiency virus 1; experiment: Antiviral activity against HIV1 JRCSF infected in human vaginal epithelium leukocytes assessed as inhibition of viral genomic integration by titration assay; type: functional, cell-based; conditions: JRCSF ISOLATE
# Summary of the method: as §2
# [8] = test system: Human immunodeficiency virus 1; experiment: Antiviral activity against HIV1 JRCSF infected in PHA-activated human T cells assessed as inhibition of viral genomic integration by titration assay; type: functional, cell-based; conditions: T-cell
# Summary of the method: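 PBMC from two blood donors activated 2 days with 0.4 μg/ml PHA; 100,000 lymphoblasts per well pretreated in duplicate with a concentration series for 1 h at room temperature, infected with 200 ng/ml Gag p24 HIV-1JRCSF for 2 h, washed, cultured 48 h at 37°C in medium with 50 U/ml IL-2. Integrated DNA measured by Alu-LTR nested real-time PCR; IC50 from nonlinear regression.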
# [9] = test system: Human immunodeficiency virus 1; experiment: Antiviral activity against HIV1 JRCSF infected in human vaginal epithelium mucosa assessed as decrease viral integration at 10 ng/ml by titration assay; type: functional; conditions: Human immunodeficiency virus 1, JRCSF ISOLATE
# Summary of the method: as §2
# [10] = test system: Human immunodeficiency virus 1; experiment: Antiviral activity against HIV1 JRCSF infected in human intraepithelial leukocytes assessed as decrease viral integration at 0.1 ug/ml by titration assay; type: functional, JRCSF ISOLATE; parameters: scale not given: the % may be the effect or the level left
# Summary of the method: as §2
# [11] = test system: Human immunodeficiency virus 1; experiment: Antiviral activity against HIV1 JRCSF infected in human vaginal intraepithelial cells assessed as viral genomic integration relative to control at 0.223 uM by singleplex PCR assay; conditions: Human immunodeficiency virus 1, JRCSF ISOLATE
# [12] = test system: Human immunodeficiency virus 1; experiment: Antiviral activity against HIV1 JRCSF infected in human vaginal intraepithelial cells assessed as decrease in viral genomic integration at 0.223 uM by multiplex PCR assay; type: functional, JRCSF ISOLATE; parameters: scale not given: the % may be the effect or the level left
# Summary of the method: as §1
# [13] = test system: Human immunodeficiency virus 1; experiment: Antiviral activity against HIV1 JRCSF infected in human intraepithelial leukocytes assessed as decrease viral integration at 0.5 ug/ml by titration assay; type: functional, JRCSF ISOLATE; parameters: scale not given: the % may be the effect or the level left
# Summary of the method: as §2
# [14] = test system: Human immunodeficiency virus 1; experiment: Antiviral activity against HIV1 isolate M1 infected in human vaginal intraepithelial cells assessed as decrease in viral genomic integration at 0.223 uM after 48 hrs by multiplex PCR assay; type: functional; parameters: scale not given: the % may be the effect or the level left
# Summary of the method: as §3
compound,measurement,setting,value
Cc1ccc(-c2ccc3c(c2)C=C(C(=O)Nc2ccc(C[N+](C)(C)C4CCOCC4)cc2)CCC3)cc1.[Cl-],"level, % of control at 30 µM",[1],10%
same,Activity,[2],8.6%
same,IC50,[3],5.84 nM
same,Activity,[3],Dose-dependent effect
same,Activity,[4],<2%
[N-]=[N+]=NCc1cccc(C(=O)/C=C(\O)C(=O)O)c1,Activity,[5],8.4%
same,IC50,[3],190 nM
same,Activity,[3],Dose-dependent effect
c1cc(CN2CCCNCCNCCCNCC2)ccc1CN1CCCNCCNCCCNCC1 [PLERIXAFOR],"level, % of control at 1 µM",[6],177%
same,Activity,[4],117%
enfuvirtide,Activity,[7],Dose-dependent effect
same,IC50,"[8]; Human immunodeficiency virus 1, JRCSF ISOLATE",7.57 nM
same,Activity,[8]; JRCSF ISOLATE,Dose-dependent effect
same,inhibition at 0.01 µg/mL,[9],> 80%
same,Activity,[10],1.92%
same,"level, % of control at 0.223 µM",[11],8%
same,Activity,[12],6%
same,Activity,[13],30.4%
same,Activity,[14],<2%
